Experimental findings from ChEMBL document CHEMBL3112443, “Development of new LXR modulators that regulate LXR target genes and reduce lipogenesis in human cell models” (Eur J Med Chem, 2014) are described below.

Structures are written as SMILES. Active and inactive are the calls of the source. No cut-off for these calls is given here.

Assay [1] deals with T1, Liver X receptor (Homo sapiens) (UniProt Q13133+P55055). The assay can be described thus: Modulation of LXR in human HepG2 cells assessed as decrease of T0901317-induced ABCA1 mRNA expression at 10 uM after 4 days by qPCR analysis. The class given is cell-based. For orientation: In qPCR the cycle at which signal appears reflects the starting amount.
Assay [2] has as its target T1, Liver X receptor (Homo sapiens). The assay can be described thus: Modulation of LXR in human myotubes assessed as decrease of T0901317-induced ABCA1 mRNA expression at 10 uM after 4 days by qPCR analysis. In outline: (§1)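 Cells given 1 mM T0901317 (so in the source) together with […] test compound; DMSO 0.1% vehicle. Myotubes treated 4 days, HepG2 24 h. Total RNA reverse-transcribed with hexamer primers, then SYBR Green qPCR. Expression normalized to 36B4 and given as fold change vs DMSO control, mean ± SEM, n = 3–11 separate experiments, at least 3 parallels each.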

Assay [3] shares this target. Briefly: Modulation of LXR in human myotubes assessed as increase of ABCA1 mRNA expression at 10 uM after 4 days by qPCR analysis. In a few lines:
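Primary human myotubes (satellite cells from abdominal muscle of 6 healthy donors, differentiated 7 days at 5.5 mM glucose, 25 pM insulin) treated with compound or 0.1% DMSO for 4 days. Total RNA reverse-transcribed with hexamer primers; SYBR Green qPCR. ABCA1 normalised to 36B4 and reported as fold change versus DMSO, mean ± SEM, n = 3–11.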

The target is the same in assay [4]. The assay can be described thus: Modulation of LXR in human myotubes assessed as increase of ABCA1 mRNA expression at 10 uM after 4 days by qPCR analysis.
Assay [5] shares this target. The assay can be described thus: Modulation of LXR in human HepG2 cells assessed as reduction of T0901317-induced lipogenesis using [1-14C]acetate at 1 uM after 24 h by scintillation counting.
Assay [6] shares this target. The assay can be described thus: Modulation of LXR in human myotubes assessed as reduction of T0901317-induced lipogenesis using [1-14C]acetate at 10 uM after 4 days by scintillation counting.
The target is the same in assay [7]. Briefly: Modulation of LXR in human myotubes assessed as increase of D-[14C(U)]deoxy-D-glucose uptake at 1 uM after 4 days by scintillation counting. The class given is protein assay. In a few lines:
(§2)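 Primary myotubes, 7 days differentiated, treated 4 days with compounds in 0.1% DMSO. Then given D-[14C(U)]deoxy-D-glucose (100 mM as printed) for 4 h. Washed twice with ice-cold PBS, lysed in 0.1 M NaOH and counted by liquid scintillation. Uptake normalized to protein; mean ± SEM of separate experiments, at least 3 parallels each.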

Assay [8] shares this target. Briefly: Modulation of LXR in human myotubes assessed as increase of D-[14C(U)]deoxy-D-glucose uptake after 4 days by scintillation counting. The class given is protein assay. In outline:
as §2

Assay [9] has the same target. The assay can be described thus: Modulation of LXR in human myotubes assessed as increase of T0901317-induced lipogenesis using [1-14C]acetate at 1 uM after 4 days by scintillation counting. The class given is protein assay. In outline:
(§3)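 Primary myotubes from satellite cells of 6 healthy donors, used after 7 days of differentiation. Treated 4 days with compounds ± T0901317 in 0.1% DMSO, then labelled 24 h with [1-14C]acetate (100 mM as printed). Lysed in NaOH; total lipids isolated by hydrophobic filtration and scintillation-counted. Normalized to protein; fold vs control, mean ± SEM, n = 3–6; dose–response n = 6.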

For assay [10] the target is unchanged. The assay can be described thus: Modulation of LXR in human myotubes assessed as reduction of lipogenesis using [1-14C]acetate after 4 days by scintillation counting. The class given is protein assay. In a few lines:
as §3

The target is the same in assay [11]. The assay can be described thus: Modulation of LXR in human HepG2 cells assessed as decrease of T0901317-induced SCD1 mRNA expression at 10 uM after 4 days by qPCR analysis. The class given is cell-based.
Assay [12] has the same target. The assay can be described thus: Modulation of LXR in human myotubes assessed as decrease of T0901317-induced SCD1 mRNA expression at 10 uM after 4 days by qPCR analysis. In a few lines: as §1
The target is the same in assay [13]. The assay can be described thus: Modulation of LXR in human HepG2 cells assessed as reduction of lipogenesis using [1-14C]acetate at 1 uM after 24 h by scintillation counting.
The target is the same in assay [14]. The assay can be described thus: Modulation of LXR in human HepG2 cells assessed as decrease of T0901317-induced FAS mRNA expression at 10 uM after 4 days by qPCR analysis. The format is cell-based.
Assay [15] shares this target. The assay can be described thus: Modulation of LXR in human myotubes assessed as decrease of T0901317-induced FAS mRNA expression at 10 uM after 4 days by qPCR analysis. In outline: as §1
Assay [16] shares this target. The assay can be described thus: Modulation of LXR in human myotubes assessed as increase of D-[14C(U)]deoxy-D-glucose uptake at 50 uM after 4 days by scintillation counting. The format is protein assay. In outline: as §2
The target is the same in assay [17]. Briefly: Modulation of LXR in human HepG2 cells assessed as reduction of T0901317-induced lipogenesis using [1-14C]acetate at 1 uM after 4 days by scintillation counting. The format is cell-based.
Assay [18] shares this target. Briefly: Modulation of LXR in human myotubes assessed as increase of D-[14C(U)]deoxy-D-glucose uptake at 1 to 50 uM after 4 days by scintillation counting. The format is protein assay. In a few lines: as §2

For `CC(C)CC[C@H](O)[C@@H](C)[C@H]1CC[C@H]2[C@@H]3CC=C4C[C@@H](O)CC[C@]4(C)[C@H]3CC[C@]12C`, the result in assay [1] and in assay [2] was inactive. For the same compound, the result in assay [3], in [4], in assay [5] and in assay [6] was Active.
Regarding `CC(C)CC[C@H](O)[C@@H](C)COCc1ccc(S(=O)(=O)N(COCC[Si](C)(C)C)COCC[Si](C)(C)C)cc1`, the outcome in assay [7], in [9], in assay [11], in assay [12] and in [13] was Active. Besides, the Activity entry in assay [8] and in assay [10] was “Dose-dependent effect” each time.
Turning to `CC(C)CC[C@H](O)[C@@H](C)COCc1ccc(S(=O)(=O)N(C)C2CCCCC2)cc1`, the outcome in assay [7], in [9], in assay [1] and in assay [2] was Active. The Activity result in [8] was “Dose-dependent effect”. For the same compound, the outcome in assay [14], in assay [11], in [15] and in [12] was inactive.
As for `COc1ccc2cc(COC[C@H](C)[C@@H](O)CCC(C)C)ccc2c1`, the outcome in assay [16], in assay [17], in [9], in assay [14], in [11] and in assay [15] was Active. The result in [12] was Active. In addition, the Activity entry in assay [8] is “Dose-dependent effect”.
Turning to `CCCCCCN(CCCCCC)S(=O)(=O)c1ccc(COC[C@H](C)[C@@H](O)CCC(C)C)cc1`, the outcome in assay [18], in assay [1], in assay [14], in [11], in assay [2] and in assay [15] was inactive. Further, the outcome in assay [12] was inactive. The result in assay [9] was Active.
